A selection: hits, their analogues and other compounds. The true share with any hit is near 3.2%.
DENV2 CPE – inhibitors of DENV2 cytopathic effect, primary screen, cell-based, plate reader, single concentration; CPE inhibition, % at 9.99 µM; DENV2-infected cells, cytopathic effect rescue; hit rate 1.7% among 350,000; in the data active means CPE inhibition above about 20%, passing the limit was not always enough; inconclusive means no clear call, values can overlap the other calls; tested in BHK-21 cells
rRNA inh HTS – reduced GFP signal of wild-type E. coli, primary screen, bacterial rRNA inhibitor project, GFP/RFP fluorescence, OD600, single point. E. coli WT GFP vs humanized-ribosome RFP mutants, 24 h; active compounds read low; DMSO median 0, no signal -100. GFP signal change (wild-type ribosome), % (no concentration beside the values). hit rate 1.6% among 350,000;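 active means significant combined selectivity score with lowered wild-type GFP, culture density cut under 30%, mutant RFP and density less affected; inactive means any of these conditions unmet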
Cneo AK release – Cryptococcus neoformans cell lysis inducers, primary screen, AK release luminescence, single concentration | hit rate 0.2% among 360,000 | C. neoformans lysis, adenylate kinase release luminescence, 4 h; normalised: neutral wells 0, clomiphene wells 100 | AID 651654, 2012 | lysis activity, % at 15 µM;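 active means mean lysis activity across replicates of at least 80%, whatever share of replicates individually reach that level; inactive means mean lysis activity below 80%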
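Test system: log-phase Cryptococcus neoformans yeast cells; Quantity: yeast cell density of 5 × 10^6 cells/mL; Buffer or medium: YPD; Doses: single compound concentration per well; Timing: 4 h at 37 °C static, read 1 h later; Measured by: AK luminescence; Read-out basis: lysis from increased AK signal; Control set: Clomiphene as positive control.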
S100A4 inh HTS – inhibitors of S100A4-myosin IIA peptide binding, primary screen, biochemical, fluorescence polarization, TAMRA-MyoIIA peptide | Protein S100-A4 (Homo sapiens), P26447 | inhibition, % at 10.7 µM | hit rate 0.14% among 360,000 | AID 652163, 2013;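 active means mean inhibition of at least 70% across replicates, with every replicate also reaching that level; inconclusive means mean inhibition reaches 70% but some replicates fall short; inactive means mean inhibition below 70%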
Target sequence (P26447 whole entry, looked up): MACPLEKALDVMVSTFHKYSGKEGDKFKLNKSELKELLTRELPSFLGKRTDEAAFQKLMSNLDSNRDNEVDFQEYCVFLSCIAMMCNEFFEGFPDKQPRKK
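Material: S100A4 monomer (human). Medium: Calcium-containing HEPES buffer, pH 7.2. Probe or stimulus: labelled myosin peptide probe, 5 nM. Compound dosing: one concentration per compound. Timing: polarization read 5 min after assay mix addition, stable 5–60 min. Benchmarks: DMSO as neutral control, TFP as positive control.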
PfHsp90 yeast 2 – growth inhibition of PfHsp90-expressing yeast, primary screen, antimalarial PfHsp90 inhibitor project, S. cerevisiae, BacTiter-Glo luminescence, single point, set 2 | BacTiter-Glo ATP, 48 h; yeast lacking PDR1 and PDR3 efflux regulators | inhibition, % at 9.4 µM | hit rate 0.32% among 310,000 | AID 504621, 2011;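 active means every replicate shows inhibition above about 80%, whatever the replicate mean, limit read from the data; inconclusive means mean inhibition reaches the set limit but some replicate falls short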
MLL AF4-AF9 inh – inhibitors of AF4 peptide binding to AF9, primary screen, biochemical, AlphaScreen, biotin-AF4 peptide, FLAG-AF9, single point. AID 651704, 2012. hit rate 0.47% among 350,000. inhibition, % at 10 µM. Protein AF-9 (Homo sapiens), P42568;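 active means every replicate reaching a set inhibition limit, whatever the replicate mean, cut at about 25% in these data; inconclusive means mean inhibition reaches that limit but some replicates miss it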
Target sequence (P42568 whole entry, looked up): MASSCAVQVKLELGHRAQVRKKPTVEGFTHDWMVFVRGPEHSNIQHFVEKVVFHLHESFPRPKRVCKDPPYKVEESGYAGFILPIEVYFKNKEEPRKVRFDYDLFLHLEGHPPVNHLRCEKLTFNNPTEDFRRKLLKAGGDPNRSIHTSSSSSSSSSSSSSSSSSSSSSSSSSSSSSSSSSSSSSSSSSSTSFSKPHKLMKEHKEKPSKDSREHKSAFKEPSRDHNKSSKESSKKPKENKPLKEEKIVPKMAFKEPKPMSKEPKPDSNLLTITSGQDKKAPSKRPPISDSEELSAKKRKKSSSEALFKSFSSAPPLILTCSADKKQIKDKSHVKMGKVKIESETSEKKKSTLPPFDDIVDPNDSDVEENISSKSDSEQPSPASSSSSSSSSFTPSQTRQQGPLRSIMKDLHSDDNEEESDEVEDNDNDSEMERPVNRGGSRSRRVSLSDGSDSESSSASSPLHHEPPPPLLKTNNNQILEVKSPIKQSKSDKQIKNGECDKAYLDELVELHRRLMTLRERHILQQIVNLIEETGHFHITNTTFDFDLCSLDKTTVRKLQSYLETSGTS
Hits are given with their value; – = inactive; ? = inconclusive; · = not tested or not shown.

SMILES	DENV2 CPE	rRNA inh HTS	Cneo AK release	S100A4 inh HTS	PfHsp90 yeast 2	MLL AF4-AF9 inh
C=C1C(=O)c2sccc2C(c2ccc(OC)c(OC)c2)C1COC(C)=O (stereo not drawn)	–	-25.4	·	–	–	–
COc1ccc(NC(=O)N[C@H]2C=C[C@@H](CC(=O)NC3CCCCC3)O[C@H]2CO)cc1	–	–	–	–	·	–
O=C(C[C@H]1CC[C@@H]2[C@H](COC[C@H](O)CN2S(=O)(=O)c2ccc(F)cc2)O1)N[C@@H]1CCN(Cc2ccccc2)C1	–	–	–	–	·	–
CC(C)NC(=O)Nc1ccc2c(c1)C(=O)N([C@H](C)CO)C[C@@H](C)[C@H](CN(C)C(=O)Nc1ccc(C(F)(F)F)cc1)OCCCC[C@@H](C)O2	50	–	–	–	·	–
CCCCCCCCCCCCCCCC[N+](C)(C)CC	–	–	–	–	108	–
COc1ccc(C(=O)NNC(=O)c2cccc(F)c2)cc1	–	-23	·	–	·	–
CCCC(=O)Nc1ccc2c(c1)OC[C@@H](C)N(Cc1nccs1)C[C@@H](C)[C@@H](OC)CN(C)C2=O	–	–	–	–	·	–
COc1ccc(S(=O)(=O)Nc2ccc3c(c2)C(=O)N([C@H](C)CO)C[C@H](C)[C@H](CN(C)S(C)(=O)=O)OCCCC[C@@H](C)O3)cc1	20.3	–	–	–	·	–
Cc1ccc(Nc2c(-c3ccc(C)o3)nc3cnccn23)cc1	–	–	–	–	–	–
COc1cccc(/C=N/NC(=O)CNC(=O)COc2cccc(C)c2)c1O	–	–	·	–	–	–
CC1CCCN(c2nc(N(C)c3ccccc3)nc(N)c2[N+](=O)[O-])C1 (stereo not drawn)	–	-17	·	–	–	–
CCNC(=O)[C@@H]1[C@@H](CO)[C@@H]2Cn3c(ccc(-c4ccncc4)c3=O)[C@@H]2N1Cc1ccccc1	–	–	–	–	·	–
O=C(Cn1cnc2ccccc21)c1ccc(Br)cc1	·	-28	–	–	–	–
CC(C)C#Cc1ccc([C@H]2[C@@H](CO)N(C(=O)c3cccc(F)c3)[C@H]2C#N)cc1	–	–	–	109	·	–
COc1ccc(Cn2c(-c3ccc(OC)cc3)nc3ccccc32)cc1	–	–	·	–	–	–
CCOc1ccc(NC(=O)c2nn(C)cc2Br)cc1	·	·	–	·	–	·
O=C(N[C@@H]1CC[C@@H](CCNS(=O)(=O)c2ccccc2)O[C@@H]1CO)c1cccc(F)c1	–	–	–	–	·	–
C=CCC[C@@H](Cc1ccc(F)cc1)C(=O)OCCNC(=O)[C@@H](CC=C)CC(=O)N[C@H](CO)Cc1ccccc1	44.2	–	–	–	–	–
Cc1[nH]c2ccccc2c1C(=O)CSC(=S)N(C)C	·	·	–	·	–	·
CC(=O)NC1=NC(=O)/C(=C/c2cc(C)n(-c3ccc(NC(C)=O)cc3)c2C)S1	–	-29	–	–	·	–
Cn1ccc2c(N3CCOCC3)cc3c(c21)C1CCC3C1 (stereo not drawn)	–	–	–	–	·	26
COc1ccc(S(=O)(=O)N2C[C@H](O)COC[C@H]3O[C@H](CC(=O)N(C)C)CC[C@@H]32)cc1	–	–	–	–	·	–
COc1ccc(NC(=O)Nc2ccc3c(c2)[C@H]2C[C@@H](CC(=O)NCc4ccccn4)O[C@@H](CO)[C@H]2O3)cc1	–	–	–	–	·	–
COc1ccc2c3c([nH]c2c1)[C@H](CO)N(C(=O)c1ccccc1)CC31CN(S(=O)(=O)c2cccs2)C1	82.1	–	·	·	·	–
CCC(=O)N(C)C[C@H]1Oc2cc(C#CC(C)(C)O)ccc2S(=O)(=O)N([C@@H](C)CO)C[C@@H]1C	–	–	98.4	–	·	–
SMILES	DENV2 CPE	rRNA inh HTS	Cneo AK release	S100A4 inh HTS	PfHsp90 yeast 2	MLL AF4-AF9 inh
CC(=O)NC(c1cc(Cl)c2cccnc2c1O)C(C)C (stereo not drawn)	42	–	–	–	–	–
C[C@@H](NC(=O)C[C@@H]1CC[C@@H]2[C@H](COC[C@@H](O)CN2C(=O)Nc2cc(Cl)cc(Cl)c2)O1)c1ccccc1	–	–	–	–	·	–
COC(=O)[C@]12CCCCC=C1N(CCC1=CCCCC1)C(=O)[C@H](CC(=O)NCc1cccc(C(F)(F)F)c1)C2	51	–	·	–	·	–
CN1C(=O)c2cc(NC(=O)C3CCCC3)ccc2OC[C@@H]2O[C@@H](CC(=O)NCc3ccccc3F)CC[C@@H]21	–	–	·	–	·	–
COC(=O)C[C@@H]1CC[C@H]2[C@H](COc3ccc(NC(=O)c4ccc(F)c(F)c4)cc3C(=O)N2C)O1	–	–	–	–	·	–
CCOC(=O)CSc1nc2c(sc(=S)n2-c2ccccc2)c(=O)[nH]1	–	–	·	–	–	–
COc1ccc(S(=O)(=O)Nc2cccc3c2O[C@H](CN(C)S(=O)(=O)c2ccc(F)cc2)[C@H](C)CN([C@@H](C)CO)C3=O)cc1	–	–	–	–	·	–
COc1ccccc1NC(=O)N1CCCCN2[C@H](CO)[C@@H](c3ccc(C#CC4CC4)cc3)[C@@H]2C1	–	·	·	–	·	–
C[C@H](CO)N1C[C@H](C)[C@@H](CN(C)Cc2ccc(C(F)(F)F)cc2)Oc2ccc(N(C)C)cc2CC1=O	–	–	–	–	·	33
COc1ccc(C(=O)NCC(c2ccco2)N2CCOCC2)cc1 (stereo not drawn)	–	–	–	–	·	–
CCOc1cc(/C=C/C(=O)OCC(=O)NC2CCS(=O)(=O)C2)ccc1OCc1ccccc1 (stereo not drawn)	–	-28	·	–	–	–
c1ccc(CNCCCNCCCCNCCCNCc2ccccc2)cc1	–	–	·	–	–	25.5
C[C@H](CO)N1C[C@H](C)[C@H](CN(C)Cc2ccc(-c3ccccc3)cc2)Oc2ccc(N(C)C)cc2CC1=O	–	–	–	–	·	29
Cc1c(C(=O)NCc2cccc(C(F)(F)F)c2)sc(=O)n1Cc1ccc(F)cc1	–	–	–	–	·	–
C[C@@H]1CN([C@@H](C)CO)C(=O)Cc2cc(N(C)C)ccc2O[C@H]1CN(C)Cc1ccc(-c2ccccc2)cc1	–	–	–	–	·	74
O=C(N[C@H]1CC[C@H](CCNS(=O)(=O)c2ccc(Cl)cc2)O[C@@H]1CO)c1cnccn1	49.0	–	–	–	·	–
COc1ccc(C(=O)C(CN2CCOCC2)c2ccccc2)cc1 (stereo not drawn)	–	-50	–	–	–	–
